Measured values: BindingDB's records for doi:10.1021/jm00165a017 (Abbott Laboratories, 1990)

Biological target: T1, Polyunsaturated fatty acid 5-lipoxygenase (Rattus norvegicus, UniProt P12527)
T1 sequence (P12527 whole entry): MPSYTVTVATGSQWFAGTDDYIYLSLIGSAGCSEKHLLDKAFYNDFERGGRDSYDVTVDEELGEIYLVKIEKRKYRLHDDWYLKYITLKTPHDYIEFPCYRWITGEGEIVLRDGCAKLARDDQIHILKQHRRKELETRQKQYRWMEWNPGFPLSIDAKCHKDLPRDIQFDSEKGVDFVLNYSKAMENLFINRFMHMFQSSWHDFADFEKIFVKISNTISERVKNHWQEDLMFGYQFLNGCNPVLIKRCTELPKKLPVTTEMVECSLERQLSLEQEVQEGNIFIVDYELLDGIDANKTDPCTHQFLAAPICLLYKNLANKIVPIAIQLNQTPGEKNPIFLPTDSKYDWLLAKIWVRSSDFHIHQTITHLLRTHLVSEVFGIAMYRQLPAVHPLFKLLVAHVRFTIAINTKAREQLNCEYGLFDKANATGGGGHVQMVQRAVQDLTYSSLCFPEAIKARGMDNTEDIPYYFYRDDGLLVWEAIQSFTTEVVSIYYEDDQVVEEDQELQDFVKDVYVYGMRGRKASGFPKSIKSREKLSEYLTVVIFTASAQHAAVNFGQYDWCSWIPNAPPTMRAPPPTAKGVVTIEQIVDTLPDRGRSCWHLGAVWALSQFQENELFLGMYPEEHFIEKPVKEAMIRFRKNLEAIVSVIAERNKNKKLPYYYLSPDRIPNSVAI
Experiment: In vitro inhibitory activity against 5-lipoxygenase in rat basophilic leukemia cells(RBL-1)
In short: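 Enzyme source: sonicated lysate of trypsin-harvested adherent RBL-1 cells (3.0 × 10^7 cells/mL in 10 mM BES, 10 mM PIPES, 1 mM EDTA, pH 6.8), 20000g 20-min supernatant. Compounds in DMSO preincubated with enzyme 20 min at 37 °C in buffer with 0.7 mM CaCl2, 100 mM NaCl. Radiolabelled 5-HETE counted after chromatography, corrected via [3H]5-HETE recovery.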

CC(C)Cc1ccc(C(Cc2ccccc2)C(=O)N(C)O)cc1 (stereo unspecified)
IC50: 1.5 µM
